Compound activity from PubChem.
A selection: hits, their analogues and other compounds. The true share with any hit is near 0.77%.
mIAP inh: blocks mouse intestinal alkaline phosphatase; purified mouse IAP, CDP-Star luminescence, 30 min; inhibition, % at 10 µM; hit rate 0.2% among 330,000; AID 2806;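 active means inhibition of at least 40% at 10 µM in the primary screen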;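 further: plate controls were DMSO with enzyme for no effect and no enzyme wells for full effect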
hIAP act: human IAP activation; P09923; purified human IAP, CDP-Star luminescence, 30 min; active compounds read high; 1 = vehicle-only enzyme, 0 = enzyme-free background; activation factor at 10 µM; hit rate 0.16% among 330,000;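 active means activation factor of the enzyme at least 2-fold when tested at 20 µM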
Target sequence (P09923 whole entry, looked up): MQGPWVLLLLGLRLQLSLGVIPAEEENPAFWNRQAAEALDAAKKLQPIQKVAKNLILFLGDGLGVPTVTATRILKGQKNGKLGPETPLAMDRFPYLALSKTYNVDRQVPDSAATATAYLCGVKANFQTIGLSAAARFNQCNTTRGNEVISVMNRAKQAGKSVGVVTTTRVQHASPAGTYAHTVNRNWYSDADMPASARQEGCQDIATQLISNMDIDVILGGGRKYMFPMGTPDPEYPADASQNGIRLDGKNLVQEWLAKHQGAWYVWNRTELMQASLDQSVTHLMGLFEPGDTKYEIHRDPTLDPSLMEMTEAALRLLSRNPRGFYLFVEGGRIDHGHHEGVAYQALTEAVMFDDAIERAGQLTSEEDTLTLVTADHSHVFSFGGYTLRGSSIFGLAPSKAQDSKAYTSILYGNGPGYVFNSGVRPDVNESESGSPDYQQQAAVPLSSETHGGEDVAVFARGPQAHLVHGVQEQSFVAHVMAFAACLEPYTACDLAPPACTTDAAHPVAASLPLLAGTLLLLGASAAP
bIAP activator: increases bovine intestinal alkaline phosphatase activity. activation factor at 20 µM. hit rate 0.17% among 200,000. AID 1016. purified bovine IAP, CDP-star luminescence, 30 min; active compounds read high; fold of DMSO-control signal, blank-subtracted;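 active means activation factor of 2 or more at 20 µM, a signal rise over negative controls twice the positive control's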
bIAP inhibitor: blocks bovine intestinal alkaline phosphatase activity; purified bovine IAP, CDP-star luminescence, 30 min; inhibition, % at 20 µM; 190,000 tested, under 10 active;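 active means over 50% inhibition of intestinal alkaline phosphatase at 20 µM in the single-dose screen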
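Assay system: bovine IAP enzyme; medium: DEA buffer 100 mM, pH 9.8, with MgCl2 1.0 mM, ZnCl2 0.02 mM; doses: 20 µM single dose; incubation: enzyme reaction for 30 min at room temperature; detection: CDP-star luminescence signal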
mIAP act: increases mouse intestinal alkaline phosphatase activity | muIAP, CDP-Star luminescence, 30 min; active compounds read high; 1 = vehicle-only enzyme signal, 0 = enzyme-free wells | activation factor at 10 µM | hit rate 0.24% among 330,000;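 active means activation factor of at least 2 at 20 µM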
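System: Mouse IAP enzyme | Also added: CDP-Star substrate | Dosing: Compounds dispensed in DMSO | Schedule: 30 min enzyme-substrate-compound incubation at room temperature | Technique: Chemiluminescence readout | Control set: DMSO-only wells and no-enzyme negative control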
hIAP block: blocks human intestinal alkaline phosphatase | P09923 | purified IAP, CDP-Star luminescence, 30 min | inhibition, % at 10 µM | hit rate 0.12% among 330,000 | AID 2544;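 active means inhibition reaching a set limit with compound at 10 µM in the primary screen, cut at about 35% in these data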;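 further: plate controls were DMSO wells with enzyme for no effect and no-enzyme buffer wells for full effect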
hIAP act conf: human IAP activation confirmation; shares compounds with hIAP act; purified IAP, CDP-Star luminescence, 30 min; active compounds read low; activation (%Activity, negative = activation), % at 8.3 µM; hit rate 10% among 880;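 active means at least twofold enzyme activation in any of six single-dose repeats, which the averaged readout prints as negative percent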
mIAP inh conf: mouse IAP inhibition confirmation; hit rate 4.7% among 11,000; shares compounds with mIAP inh; purified mouse IAP, CDP-Star luminescence, 30 min; inhibition, % at 10 µM; AID 434971;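 active means inhibition of at least 40% at 10 µM in either of the two replicates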;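 further: plate controls were DMSO wells with enzyme for no effect and buffer wells lacking enzyme for full effect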
Numbers without * were called inactive; i = inactive; . = not tested or not shown.

SMILES	mIAP inh	hIAP act	bIAP activator	bIAP inhibitor	mIAP act	hIAP block	mIAP inh conf	others
O=C(O)c1cc(S(=O)(=O)N2CC3CC3C2C(=O)O)c(Cl)cc1Cl (stereo unspecified)	9.1	1.01	.	.	0.909	-1.3	.
O=C(Nc1ccccc1)Nc1nc(-c2ccccc2)cs1	-93.2	1.1	.	.	1.93	-10.4	.
O=C1CC(c2ccc(O)c(O)c2)Oc2cc(O)cc(O)c21 (stereo unspecified)	56.2*	0.558	.	.	0.438	44.2*	52.6*	hIAP act conf=-33.9
C[C@H](CO)N1C[C@H](C)[C@@H](CN(C)S(C)(=O)=O)Oc2ccc(NC(=O)CCC(F)(F)F)cc2C1=O	-2.5	0.874	.	.	1.02	12.6	.
O=C(NN1C(=O)/C(=C/c2ccc(O)cc2)SC1=S)c1ccccc1O	40.1*	0.642	.	.	0.599	35.8*	55.7*	hIAP act conf=-23.3
C#CCOCCOCCOCCNc1nc(N2CCN(C(=O)CCCCCCCCCCNC(=O)[C@H]([C@@H](C)CC)n3cc(CCCCN=C(N)N)nn3)CC2)nc(N2CCN(C(=O)CCCCCCCCCCNC(=O)[C@@H]([C@H](C)O)n3cc(C)nn3)CC2)n1	-366.1	1.08	.	.	4.66*	-8.1	i
O=c1[nH]c2ccc(S(=O)(=O)N3CCCCC3)cc2o1	79.8*	0.956	0.9	10.8	0.202	4.4	74.3*
O=C(c1cc(NC(=O)C23CC4CC(CC(C4)C2)C3)cc(NC(=O)C23CC4CC(CC(C4)C2)C3)c1)N1CCCCC1	-106.2	0.935	0.9	13.3	2.06*	6.5	-106.3
O=C(CN1C(=O)c2ccccc2S1(=O)=O)c1ccc(F)c(F)c1	2.3	0.976	.	.	0.977	2.4	.
CCC1CCC(NC(=O)Nc2cccc(OC)c2)CC1 (stereo unspecified)	-119.9	1.19	1.1	-13.7	2.2*	-19.4	-137.0
O=C(/C=C/c1ccc(O)c(O)c1)NC(=O)c1ccccc1O	48.1*	0.432	.	.	0.519	56.8*	59.3*	hIAP act conf=-8.1
C#CCOCCOCCOCCNc1nc(N2CCN(C(=O)Cn3cc(CCCN=C(N)N)nn3)CC2)nc(N2CCN(C(=O)[C@H]([C@@H](C)CC)n3cc(CCCCN)nn3)CC2)n1	-6.4	0.916	.	.	1.06	8.4	.
C#CCOCCOCCOCCNc1nc(N2CCN(C(=O)CCCCCCCCCCNC(=O)Cn3cc(CCCCCN)nn3)CC2)nc(N2CCN(C(=O)CCCCCCCCCCNC(=O)[C@@H](CCSC)n3cc(CCO)nn3)CC2)n1	-320.7	1.14	.	.	4.21*	-13.5	-256.4
Cc1ccc(S(=O)(=O)NCC(=O)N/N=C/c2ccc(Cl)cc2Cl)cc1	-2.3	0.969	1	2.6	1.02	3.1	.
Cc1ccccc1NC(=S)NC(NC(=O)c1ccccc1C)C(Cl)(Cl)Cl (stereo unspecified)	-104.6	1.31	1	4.1	2.05*	-31.4	-107.3
O=C(N/N=C/c1ccc(O)cc1O)C(=O)N/N=C/c1ccc(O)cc1O	53.5*	2.28*	.	.	0.465	-127.8	67.3*	hIAP act conf=19.1
O=C(O)CC(C(=O)O)N1C(=O)/C(=C/c2ccc(-c3nc4ccccc4s3)o2)SC1=S (stereo unspecified)	63.4*	0.942	0.6	40.3	0.366	5.8	61.7*
O=C(COc1ccc(F)cc1)NNC(=O)Cn1ccc(C(F)(F)F)n1	-4.0	1.33	.	.	1.04	-33.2	.
CCN(CC)c1ccc(S(=O)(=O)N2CCOCC2)cc1NC(=O)Nc1ccccc1	-365.6	1.05	.	.	4.66*	-4.8	-152.9
COc1cccc(NC(=O)NC2CCCCCCC2)c1	-105.3	1.14	.	.	2.05*	-13.5	-167.0
O=C(Nc1cccc(-c2cccc(Cl)c2)c1)C1CCN(Cc2ccon2)CC1	-132.7	2.01*	.	.	2.33*	-101.0	-73.1	hIAP act conf=-10.8
O=C1/C(=C/c2ccco2)SC(=S)N1C1CCS(=O)(=O)C1 (stereo unspecified)	67.2*	1.31	1.2	-21.9	0.328	-31.1	70.8*
Cc1nc(N)sc1-c1csc(Nc2ccc(S(N)(=O)=O)cc2)n1	66.9*	1.1	.	.	0.331	-9.9	68.1*
C#CCOCCOCCOCCNc1nc(N2CCN(C(=O)CCCCCCCCCCNC(=O)[C@@H](CCSC)n3cc(CCO)nn3)CC2)nc(N2CCN(C(=O)CCCCCCCCCCNC(=O)[C@@H]([C@H](C)O)n3cc(C)nn3)CC2)n1	-55.3	1.22	.	.	1.55	-21.7	.
OCCCNC(=S)NC1CCCC1	-8.9	1.17	1.1	-14.1	1.09	-17.2	.
SMILES	mIAP inh	hIAP act	bIAP activator	bIAP inhibitor	mIAP act	hIAP block	mIAP inh conf	others
O=C(Nc1ccc(Cl)cc1)NC1CCCCC1Cc1ccco1 (stereo unspecified)	i	1.21	1.6	-55.9	7.83*	-20.5	-110.8
COc1ccc(S(=O)(=O)N(C)C[C@H]2Oc3ccc(NC(=O)NC(C)C)cc3C(=O)N([C@H](C)CO)C[C@@H]2C)cc1	-43.2	1.12	.	.	1.43	-12.1	.
O=C(c1ccc2c(c1)OCO2)C1CCCN(Cc2ccc(OC(F)F)cc2)C1 (stereo unspecified)	1.3	0.92	.	.	0.987	8.0	.
C#CCOCCOCCOCCNc1nc(N2CCN(C(=O)CCCCCCCCCCNC(=O)Cn3cc(C[C@@H](C)O)nn3)CC2)nc(N2CCN(C(=O)CCCCCCCCCCNC(=O)[C@H](CCCCN)n3cc(C[C@@H](C)CC)nn3)CC2)n1	-172.9	1.09	.	.	2.73*	-9.2	-176.0
COc1cccc(CNC(=O)CCNS(=O)(=O)c2ccc3[nH]c(=O)oc3c2)c1	49.2*	1.07	.	.	0.508	-7.5	76.9*
O=C(N/N=C/c1cn(Cc2cccc(F)c2)c2ccccc12)c1cc(O)cc(O)c1	67.6*	1.16	.	.	0.324	-15.9	67.3*
C[C@H](CO)N1C[C@H](C)[C@@H](CN(C)S(=O)(=O)c2cccs2)Oc2c(NC(=O)Nc3ccc4c(c3)OCO4)cccc2C1=O	-15.5	0.957	.	.	1.16	4.3	.
O=C1CC(c2ccco2)CC(O)=C1C=Nc1cc(Cl)ccc1O (stereo unspecified)	63.9*	1.68	1.4	-42.0	0.361	-68.0	69.8*
COc1ccc(N2CCN(C(=O)COC(=O)CCc3ccccc3)CC2)cc1	4.9	1.05	.	.	0.951	-4.6	.
CCc1ccc(OC(=O)Nc2ccccc2)cc1	3.8	0.962	.	.	0.962	3.8	.
